# Measurements collected from several papers.
# Target: Calcium/calmodulin-dependent protein kinase type II subunit alpha (CAMK2A, Homo sapiens, UniProt Q9UQM7)
Structure (SMILES),read-out,mode,method,concentration,quantity,result
Cc1nn(C)cc1-c1nc2c(N3CCN(Cc4ccc(Cl)cc4)CC3)c(Cl)cnc2[nH]1,binding,,competition with immobilised ligand,1 µM,remaining binding,95%
Cn1cc(-c2cc(F)cc(N3CCn4c(cc5c4CCCC5)C3=O)c2CO)cc(Nc2ccc(N3CCN(C4COC4)CC3)cn2)c1=O,enzyme activity,inhibitor,,0.1 µM,inhibition,12%
N#CC1(c2ccccn2)CCN(Cc2cc(C(=O)O)c(=O)n3ccccc23)CC1,cell-free assay,,competition with immobilised ligand,1 µM,remaining binding,83%
O=C(Nc1cccnn1)N1CCN([C@@H]2CCOc3cc(C(F)(F)F)ccc32)CC1,cell-free assay,,,20 µM,inhibition,3%
Cn1cncc1[C@](O)(COc1ccc(C#N)cc1-c1ccc(OC(F)(F)F)cc1)c1ccc(C#N)cc1,cell-free assay,,competition with immobilised ligand,1 µM,remaining binding,95%
Nc1ncc(-c2nc(N3CCOCC3)nc(N3CCOCC3)n2)c(C(F)F)n1,binding,,competition with immobilised ligand,10 µM,remaining binding,64%
Cc1ncc(C)n2nc(/C=C/c3nc(N4CCCC4)cc(N4CCOCC4)n3)nc12,enzyme activity,inhibitor,,10 µM,inhibition,6%
Cn1cc(-c2cccc(N3CCc4c(sc5c4CC(C)(C)C5)C3=O)c2CO)cc(Nc2ccncn2)c1=O,enzyme activity,inhibitor,,1 µM,inhibition,-7%
COc1ncccc1-c1cnn2ccc(N3CCN(C(=O)OC(C)C)CC3)nc12,binding,,competition with immobilised ligand,1 µM,remaining binding,70%
O=c1[nH]c2ccccc2n1C1CCN(Cc2ccc(-c3[nH]c4cc5ncnc5cc4nc3-c3ccccc3)cc2)CC1,cell-free assay,,,0.5 µM,remaining signal,109%
